Experimental data from ChEMBL document CHEMBL1137922, “Synthesis and activity of novel analogs of hemiasterlin as inhibitors of tubulin polymerization: modification of the A segment” (Bioorg Med Chem Lett, 2004).
Calls of active or inactive are those of the source. The calls are words filed in the database; no cut-off is given here.

Key:
[1] = system: KB; test: Concentration required to kill human epidermoid KBV1 cell lines containing very high levels of P-glycoprotein after 3 days of continuous exposure; format: functional, cell-based; settings: 72 h
In short: (§1)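 KB-3-1, KB85 and KBV1 cells were plated at densities set to reach 60–90% confluence at analysis. Compounds were serially diluted in medium as 2× stocks and added in duplicate. After 3 days of incubation, cell survival was read by SRB assay and reported as IC50.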

[2] = species: Bos taurus; test: Percent inhibition of bovine microtubule-assisted protein (MAP) rich tubulin polymerisation at concentration of 0.3 uM; (result for 2); format: functional
In short: (§2)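 Bovine MAP-rich tubulin (final 1.5 mg/mL) was prepared in cold PEM buffer (80 mM NaPIPES pH 6.9, 1 mM MgCl2, 1 mM EGTA) with 1 mM GTP and spun at 12,000g for 10 min at 4 C. It was added to duplicate compound wells (final 0.3 µM); controls held 0.3% DMSO. A340 was read every minute for 60 min at 24 C.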

[3] = system: Mus musculus; test: Minimum effective dose against Lox melanoma human xenograft models in athymic mice; format: functional
In short: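 Lox melanoma cells (1.5–7 × 10^6) were injected sc into athymic mice. At 80–100 mg tumour mass, animals were randomised into groups of 5 or 10 and dosed iv in saline. Tumour length and width were measured weekly, with mass = (L·W²)/2. Relative tumour growth and %T/C were calculated.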

[4] = system: Mus musculus; test: Minimum tolerated dose against Lox melanoma human xenograft models in athymic mice; format: functional
[5] = system: KB 3-1; test: Concentration required to kill human epidermoid KB-3-1 cell lines containing very low levels of P-glycoprotein after 3 days of continuous exposure; format: functional, cell-based; settings: KB 3-1, 72 h; in short: as §1
[6] = species: Bos taurus; test: Percent inhibition of bovine microtubule-assisted protein (MAP) rich tubulin polymerisation at concentration of 0.3 uM; format: functional; in short: as §2
[7] = system: KB85 (Homo sapiens); test: Concentration required to kill human epidermoid KB85 cell lines containing moderate levels of P-glycoprotein after 3 days of continuous exposure; settings: KB85, 72 h
[8] = species: Mus musculus; test: Effect at 1.6 mpk against DLD1 cell line expressing P-glycoprotein transporter in athymic mice; Active; format: functional, organism-based; settings: DLD-1
[9] = species: Mus musculus; test: Effect at 1.6 mpk against MX1W cell line expressing P-glycoprotein transporter in athymic mice; Active; format: functional, organism-based
[10] = species: Mus musculus; test: Effect at 1.6 mpk against HCT-15 cell line expressing P-glycoprotein transporter in athymic mice; Active; format: functional, organism-based
[11] = species: Mus musculus; test: Effect at 3 mpk against MX1W cell line expressing P-glycoprotein transporter in athymic mice; Active; format: functional, organism-based
[12] = species: Mus musculus; test: Effect at 3 mpk against HCT-15 cell line expressing P-glycoprotein transporter in athymic mice; inactive; format: functional, organism-based
[13] = species: Mus musculus; test: Effect at 2 mpk against DLD1 cell line expressing P-glycoprotein transporter in athymic mice; Active; format: functional, organism-based; settings: DLD-1
[14] = species: Mus musculus; test: Effect at 2 mpk against MX1W cell line expressing P-glycoprotein transporter in athymic mice; Active; format: functional, organism-based
[15] = species: Mus musculus; test: Effect at 2 mpk against HCT-15 cell line expressing P-glycoprotein transporter in athymic mice; Active; format: functional, organism-based
[16] = species: Bos taurus; test: Percent inhibition of bovine microtubule-assisted protein (MAP) rich tubulin polymerisation at concentration of 0.3 uM; Not applicable; format: functional; in short: as §2
[17] = species: Mus musculus; test: Effect at 4 mpk against DLD1 cell line expressing P-glycoprotein transporter in athymic mice; Active; format: functional, organism-based; settings: DLD-1
[18] = system: KB; test: Concentration required to kill 50% of human epidermoid KBV1 cell lines containing very high levels of P-glycoprotein after 3 days of continuous exposure; format: functional, cell-based; settings: 72 h; in short: as §1
[19] = species: Mus musculus; test: Effect at 1.5 mpk against DLD1 cell line expressing P-glycoprotein transporter in athymic mice; Active; format: functional, organism-based; settings: DLD-1
[20] = species: Mus musculus; test: Effect at 1.5 mpk against MX1W cell line expressing P-glycoprotein transporter in athymic mice; Active; format: functional, organism-based
[21] = species: Mus musculus; test: Effect at 1.5 mpk against HCT-15 cell line expressing P-glycoprotein transporter in athymic mice; Active; format: functional, organism-based

SMILES: CN[C@H](C(=O)N[C@H](C(=O)N(C)[C@H](/C=C(\C)C(=O)O)C(C)C)C(C)(C)C)C(C)(C)c1cccc(C(F)(F)F)c1
- IC50 [1]: 42.7 nM
- Inhibition [2]: 96%
- MED [3]: 1 mpk
- MTD [4]: >5 mpk
- IC50 [5]: 0.65 nM
- Inhibition [6]: 98%
- IC50 [7]: 1.7 nM

SMILES: CN[C@H](C(=O)N[C@H](C(=O)N(C)[C@H](/C=C(\C)C(=O)O)C(C)C)C(C)(C)C)C(C)(C)c1ccccc1 [TALTOBULIN]
- IC50 [1]: 81 nM
- Effect [8]: Active
- Effect [9]: Active
- Effect [10]: Active
- IC50 [5]: 1 nM
- Inhibition [6]: 91%
- IC50 [7]: 2.4 nM

SMILES: CN[C@H](C(=O)N[C@H](C(=O)N(C)[C@H](/C=C(\C)C(=O)O)C(C)C)C(C)(C)C)C(C)(C)c1cccc(F)c1
- IC50 [1]: 77 nM
- Inhibition [2]: 93%
- IC50 [5]: 1 nM
- Inhibition [6]: 103%
- IC50 [7]: 1.8 nM

SMILES: CN[C@H](C(=O)N[C@H](C(=O)N(C)[C@H](/C=C(\C)C(=O)O)C(C)C)C(C)(C)C)C(C)(C)c1cccc(Cl)c1
- IC50 [1]: 91 nM
- Inhibition [2]: 88%
- MED [3]: 0.3 mpk
- MTD [4]: 3 mpk
- Effect [11]: Active
- Effect [12]: inactive
- IC50 [5]: 1.14 nM
- Inhibition [6]: 91%
- IC50 [7]: 3.2 nM

SMILES: CN[C@H](C(=O)N[C@H](C(=O)N(C)[C@H](/C=C(\C)C(=O)O)C(C)C)C(C)(C)C)C(C)(C)c1cccs1
- IC50 [1]: 162 nM
- Inhibition [2]: 88%
- MED [3]: 1 mpk
- MTD [4]: >5 mpk
- IC50 [5]: 2 nM
- Inhibition [6]: 92%
- IC50 [7]: 3.9 nM

SMILES: CN[C@H](C(=O)N[C@H](C(=O)N(C)[C@H](/C=C(\C)C(=O)O)C(C)C)C(C)(C)C)C(C)(C)c1ccc(C)cc1
- IC50 [1]: 55 nM
- Inhibition [2]: 94%
- IC50 [5]: 1.5 nM
- Inhibition [6]: 95%
- IC50 [7]: 2.6 nM

SMILES: CCOC(=O)/C(C)=C/[C@H](C(C)C)N(C)C(=O)[C@@H](NC(=O)[C@@H](NC)C(C)(C)c1ccc(C)c(C)c1)C(C)(C)C
- IC50 [1]: 191 nM
- Inhibition [2]: 92%
- MED [3]: 0.5 mpk
- MTD [4]: >2 mpk
- Effect [13]: Active
- Effect [14]: Active
- Effect [15]: Active
- IC50 [5]: 9.1 nM
- Inhibition [6]: 49%
- IC50 [7]: 24 nM

SMILES: CN[C@@H](C(=O)N[C@H](C(=O)N(C)[C@H](/C=C(\C)C(=O)O)C(C)C)C(C)(C)C)C(C)(C)c1cccc(C)c1
- IC50 [1]: 446 nM
- Inhibition [2]: 89%
- IC50 [5]: 7.9 nM
- Inhibition [6]: 88%
- IC50 [7]: 19.9 nM

SMILES: CN[C@@H](C(=O)N[C@H](C(=O)N(C)[C@H](/C=C(\C)C(=O)O)C(C)C)C(C)(C)C)C(C)(C)c1ccc(C)cc1
- IC50 [1]: 1070 nM
- Inhibition [2]: 94%
- IC50 [5]: 17 nM
- Inhibition [6]: 95%
- IC50 [7]: 27.5 nM

SMILES: C=Cc1cccc(C(C)(C)[C@H](NC)C(=O)N[C@H](C(=O)N(C)[C@H](/C=C(\C)C(=O)O)C(C)C)C(C)(C)C)c1
- IC50 [1]: 130 nM
- Inhibition [2]: 90%
- IC50 [5]: 0.86 nM
- Inhibition [6]: 88%
- IC50 [7]: 2 nM

SMILES: CN[C@H](C(=O)N[C@H](C(=O)N(C)[C@H](/C=C(\C)C(=O)O)C(C)C)C(C)(C)C)C(C)(C)c1cn(C)c2ccccc12 [HEMIASTERLIN]
- IC50 [1]: 76 nM
- inhibition [16]: inactive
- IC50 [5]: 0.3 nM
- IC50 [7]: 1 nM

SMILES: CCOC(=O)/C(C)=C/[C@H](C(C)C)N(C)C(=O)[C@@H](NC(=O)[C@@H](NC)C(C)(C)c1cccc(C)c1)C(C)(C)C
- IC50 [1]: 2410 nM
- Inhibition [2]: 94%
- IC50 [5]: 21.9 nM
- Inhibition [6]: 58%
- IC50 [7]: 525 nM

SMILES: CCc1cccc(C(C)(C)[C@H](NC)C(=O)N[C@H](C(=O)N(C)[C@H](/C=C(\C)C(=O)O)C(C)C)C(C)(C)C)c1
- IC50 [1]: 62 nM
- Inhibition [2]: 90%
- IC50 [5]: 0.79 nM
- Inhibition [6]: 88%
- IC50 [7]: 1.8 nM

SMILES: CN[C@H](C(=O)N[C@H](C(=O)N(C)[C@H](/C=C(\C)C(=O)O)C(C)C)C(C)(C)C)C(C)(C)c1cccc(Br)c1
- IC50 [1]: 148 nM
- Inhibition [2]: 84%
- MED [3]: 1 mpk
- MTD [4]: 4 mpk
- Effect [17]: Active
- IC50 [5]: 1.8 nM
- Inhibition [6]: 90%
- IC50 [7]: 4.1 nM

SMILES: CN[C@H](C(=O)N[C@H](C(=O)N(C)[C@H](/C=C(\C)C(=O)O)C(C)C)C(C)(C)C)C(C)(C)c1cccc(C(C)=O)c1
- IC50 [1]: 370 nM
- Inhibition [2]: 87%
- IC50 [5]: 1.9 nM
- Inhibition [6]: 93%
- IC50 [7]: 5.8 nM

SMILES: CN[C@H](C(=O)N[C@H](C(=O)N(C)[C@H](/C=C(\C)C(=O)O)C(C)C)C(C)(C)C)C(C)(C)c1ccc(C)c(C)c1
- Inhibition [2]: 88%
- MED [3]: 0.2 mpk
- MTD [4]: >1 mpk
- IC50 [5]: 0.4 nM
- IC50 [18]: 39 nM
- Inhibition [6]: 88%
- IC50 [7]: 1.13 nM

SMILES: CN[C@H](C(=O)N[C@H](C(=O)N(C)[C@H](/C=C(\C)C(=O)O)C(C)C)C(C)(C)C)C(C)(C)c1cc(C(F)(F)F)cc(C(F)(F)F)c1
- IC50 [1]: 457 nM
- Inhibition [2]: 93%
- IC50 [5]: 17 nM
- Inhibition [6]: 60%
- IC50 [7]: 19 nM

SMILES: CN[C@H](C(=O)N[C@H](C(=O)N(C)[C@H](/C=C(\C)C(=O)O)C(C)C)C(C)(C)C)C(C)(C)c1ccsc1
- IC50 [1]: 724 nM
- Inhibition [2]: 96%
- IC50 [5]: 2.1 nM
- Inhibition [6]: 88%
- IC50 [7]: 6.6 nM

SMILES: CCOC(=O)/C(C)=C/[C@H](C(C)C)N(C)C(=O)[C@@H](NC(=O)[C@H](NC)C(C)(C)c1cccc(C)c1)C(C)(C)C
- IC50 [1]: 3000 nM
- Inhibition [2]: 94%
- IC50 [5]: 263 nM
- Inhibition [6]: 26%
- IC50 [7]: 1700 nM

SMILES: CN[C@H](C(=O)N[C@H](C(=O)N(C)[C@H](/C=C(\C)C(=O)O)C(C)C)C(C)(C)C)C(C)(C)c1cccc(C)c1
- IC50 [1]: 19 nM
- Inhibition [2]: 89%
- MED [3]: <0.1 mpk
- MTD [4]: 1.5 mpk
- Effect [19]: Active
- Effect [20]: Active
- Effect [21]: Active
- IC50 [5]: 0.23 nM
- Inhibition [6]: 90%
- IC50 [7]: 0.65 nM

SMILES: CN[C@H](C(=O)N[C@H](C(=O)N(C)[C@H](/C=C(\C)C(=O)O)C(C)C)C(C)(C)C)C(C)(C)c1cccc(-c2ccccc2)c1
- IC50 [1]: 149 nM
- Inhibition [2]: 84%
- IC50 [5]: 1.9 nM
- Inhibition [6]: 86%
- IC50 [7]: 5.4 nM

SMILES: CN[C@H](C(=O)N[C@H](C(=O)N(C)[C@H](/C=C(\C)C(=O)O)C(C)C)C(C)(C)C)C(C)(C)c1ccc(Cl)cc1
- IC50 [1]: 53 nM
- Inhibition [2]: 96%
- IC50 [5]: 0.56 nM
- Inhibition [6]: 95%
- IC50 [7]: 1.7 nM

SMILES: CN[C@H](C(=O)N[C@H](C(=O)N(C)[C@H](/C=C(\C)C(=O)O)C(C)C)C(C)(C)C)C(C)(C)c1cc(F)cc(F)c1
- IC50 [1]: 457 nM
- Inhibition [2]: 84%
- IC50 [5]: 6.2 nM
- Inhibition [6]: 90%
- IC50 [7]: 16.2 nM

SMILES: CN[C@H](C(=O)N[C@H](C(=O)N(C)[C@H](/C=C(\C)C(=O)O)C(C)C)C(C)(C)C)C(C)(C)c1cc(C)cc(C)c1
- IC50 [1]: 44 nM
- Inhibition [2]: 88%
- IC50 [5]: 0.55 nM
- Inhibition [6]: 85%
- IC50 [7]: 1.23 nM
